From ChEMBL document CHEMBL4627263, “Hi-JAK-ing the ubiquitin system: The design and physicochemical optimisation of JAK PROTACs” (Bioorg Med Chem, 2020) come the findings set out here.

A word on the IC50: it is the concentration at which inhibition is half-maximal. Usually chromatographic logD stands for lipophilicity estimated from chromatographic retention. Read a low chromatographic logD as lower lipophilicity.

Molecules are shown by their SMILES. The source made the active and inactive calls. The rule behind the calls is not given here.

In data set [1] the target is T1, E3 ubiquitin-protein ligase XIAP/Tyrosine-protein kinase JAK1 (Homo sapiens) (UniProt P23458+P98170). The data set is described as follows: Protac activity at IAP/JAK1 in human THP1 cells assessed as increase in JAK1 degradation at 5 uM after 24 hrs in presence of IAP ligand by Western blot analysis. The note with it: THP-1. Format: cell-based. Summed up:
(§1)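 Unstimulated THP-1 cells were co-treated for 24 h with PROTAC and increasing concentrations of free, active IAP ligand. JAK1/JAK2 protein was quantified by automated Western blot against DMSO-treated basal levels, as the mean of n ≥ 3 separate experiments. Significance was assessed by one-tailed t-test.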
(In general: In western blotting, separated proteins are transferred to a membrane and probed.)

Data set [2] deals with Tyrosine-protein kinase JAK1 (Homo sapiens, UniProt P23458). The data set is described as follows: Inhibition of JAK1 (unknown origin). Summed up: (§2)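 Isolated biochemical JAK enzyme assays. pIC50 values are means of multiple separate experiments (n ≥ 2).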
Tyrosine-protein kinase JAK1, sequence (P23458 whole entry): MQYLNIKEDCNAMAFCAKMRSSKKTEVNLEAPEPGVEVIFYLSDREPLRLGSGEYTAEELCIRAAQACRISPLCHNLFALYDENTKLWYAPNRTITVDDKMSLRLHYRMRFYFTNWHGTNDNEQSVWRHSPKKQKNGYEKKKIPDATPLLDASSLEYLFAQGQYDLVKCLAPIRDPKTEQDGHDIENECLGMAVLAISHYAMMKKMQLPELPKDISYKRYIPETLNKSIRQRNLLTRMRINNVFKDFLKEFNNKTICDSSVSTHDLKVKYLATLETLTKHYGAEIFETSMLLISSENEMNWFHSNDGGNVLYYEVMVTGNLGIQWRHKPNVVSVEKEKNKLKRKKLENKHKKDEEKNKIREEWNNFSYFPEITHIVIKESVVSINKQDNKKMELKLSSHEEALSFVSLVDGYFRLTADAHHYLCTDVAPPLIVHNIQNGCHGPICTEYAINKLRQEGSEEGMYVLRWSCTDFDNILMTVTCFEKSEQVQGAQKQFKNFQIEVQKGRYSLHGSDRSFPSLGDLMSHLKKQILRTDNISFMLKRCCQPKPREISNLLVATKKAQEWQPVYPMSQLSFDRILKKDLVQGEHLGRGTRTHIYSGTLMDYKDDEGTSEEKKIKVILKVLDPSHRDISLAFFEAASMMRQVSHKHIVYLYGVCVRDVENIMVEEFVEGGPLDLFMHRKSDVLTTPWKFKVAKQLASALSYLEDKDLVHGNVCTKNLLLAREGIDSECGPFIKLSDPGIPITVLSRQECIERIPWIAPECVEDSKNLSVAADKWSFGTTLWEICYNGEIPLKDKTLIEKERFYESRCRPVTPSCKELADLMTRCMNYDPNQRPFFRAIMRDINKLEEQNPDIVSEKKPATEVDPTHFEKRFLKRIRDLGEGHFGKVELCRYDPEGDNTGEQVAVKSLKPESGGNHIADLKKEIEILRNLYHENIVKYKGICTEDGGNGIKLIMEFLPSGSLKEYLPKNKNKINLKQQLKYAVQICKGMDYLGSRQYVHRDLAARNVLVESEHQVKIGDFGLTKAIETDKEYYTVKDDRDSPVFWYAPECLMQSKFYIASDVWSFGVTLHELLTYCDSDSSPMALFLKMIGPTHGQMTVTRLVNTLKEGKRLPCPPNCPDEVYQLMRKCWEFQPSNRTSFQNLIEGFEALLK
Data set [3] has as its target T2, E3 ubiquitin-protein ligase XIAP/Tyrosine-protein kinase JAK2 (Homo sapiens) (UniProt O60674+P98170). The experiment in a line: Protac activity at IAP/JAK2 in human THP1 cells assessed as increase in JAK2 degradation at 5 uM after 24 hrs in presence of IAP ligand by Western blot analysis. The class given is cell-based. The note with it: THP-1. Summed up: as §1

Data set [4] is filed under the species Homo sapiens. The experiment in a line: Selectivity ratio, difference between pIC50 for JAK3 (unknown origin) to pIC50 for inhibition of JAK1/JAK3 in human PBMC cells assessed as reduction in IL2-induced IFNgamma production. Format: cell-based. Summed up:
(§3)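 Permeability surrogate calculated as drop-off = 10^(biochemical JAK1 or JAK3 pIC50 − IL2 PBMC pIC50). The cellular step used a 1 h incubation.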

Data set [5] concerns the target T3, Tyrosine-protein kinase JAK3 (Homo sapiens, UniProt P52333).
T3 sequence (P52333 whole entry): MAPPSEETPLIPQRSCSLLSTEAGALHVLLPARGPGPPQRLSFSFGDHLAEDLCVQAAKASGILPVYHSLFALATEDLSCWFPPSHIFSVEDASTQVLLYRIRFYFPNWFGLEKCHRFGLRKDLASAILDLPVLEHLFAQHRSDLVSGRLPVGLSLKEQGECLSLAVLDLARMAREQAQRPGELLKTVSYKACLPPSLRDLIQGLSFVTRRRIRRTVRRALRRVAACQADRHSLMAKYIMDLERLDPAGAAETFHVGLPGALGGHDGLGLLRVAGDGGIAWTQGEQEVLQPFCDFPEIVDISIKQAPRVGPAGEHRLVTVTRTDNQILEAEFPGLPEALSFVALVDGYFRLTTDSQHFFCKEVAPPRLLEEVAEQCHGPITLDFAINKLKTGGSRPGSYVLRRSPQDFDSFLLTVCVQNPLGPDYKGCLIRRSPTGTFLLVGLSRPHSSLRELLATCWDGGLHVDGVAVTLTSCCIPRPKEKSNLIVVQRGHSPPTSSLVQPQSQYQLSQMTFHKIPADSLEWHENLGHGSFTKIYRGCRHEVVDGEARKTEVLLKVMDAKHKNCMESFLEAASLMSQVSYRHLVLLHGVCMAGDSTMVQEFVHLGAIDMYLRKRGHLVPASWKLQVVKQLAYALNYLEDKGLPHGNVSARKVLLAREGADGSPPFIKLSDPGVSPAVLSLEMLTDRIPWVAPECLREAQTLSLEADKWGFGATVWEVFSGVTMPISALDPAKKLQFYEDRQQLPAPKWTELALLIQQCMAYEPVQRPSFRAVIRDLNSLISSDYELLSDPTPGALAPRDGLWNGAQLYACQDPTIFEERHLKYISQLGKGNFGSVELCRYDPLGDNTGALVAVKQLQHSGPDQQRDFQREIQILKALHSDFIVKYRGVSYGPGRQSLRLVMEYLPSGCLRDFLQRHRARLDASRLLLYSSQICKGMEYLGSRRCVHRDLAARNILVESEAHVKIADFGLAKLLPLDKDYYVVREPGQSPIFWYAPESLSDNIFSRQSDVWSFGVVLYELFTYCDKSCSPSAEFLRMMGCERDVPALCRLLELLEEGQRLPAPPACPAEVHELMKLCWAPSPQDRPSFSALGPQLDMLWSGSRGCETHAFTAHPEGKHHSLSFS
The experiment in a line: Inhibition of JAK3 (unknown origin). In outline:
as §2

In another data set the target is JAK3/JAK1 (Homo sapiens, UniProt P23458+P52333). The experiment in a line: Inhibition of JAK1/JAK3 in human PBMC cells assessed as reduction in IL2-induced IFNgamma production. The class given is cell-based. Summed up:
(§4)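 Human PBMCs were given a 1 h compound incubation in the IL-2-stimulated assay, with IFNγ signalling as the cellular potency readout, reported as pIC50.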

Data set [6] is filed under the species Homo sapiens. The data set is described as follows: Selectivity ratio, difference between pIC50 for JAK1 (unknown origin) to pIC50 for inhibition of JAK1/JAK3 in human PBMC cells assessed as reduction in IL2-induced IFNgamma production. Format: cell-based. In outline: as §3
Data set [7] addresses Tyrosine-protein kinase JAK2 (Homo sapiens, UniProt O60674). The experiment in a line: Inhibition of JAK2 (unknown origin). Summed up: as §2
Data set [8] deals with T1, E3 ubiquitin-protein ligase XIAP/Tyrosine-protein kinase JAK1 (Homo sapiens). The data set is described as follows: Protac activity at IAP/JAK1 in human THP1 cells assessed as increase in JAK1 degradation at 5 uM after 24 hrs by Western blot analysis relative to control. The class given is cell-based. The note with it: THP-1. In outline:
(§5)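 Unstimulated THP-1 cells were exposed to PROTAC across 0.6–10 µM for 24 h. JAK1/JAK2 levels were read by automated Western blot using antibodies detecting only unphosphorylated JAK. % degradation is relative to basal levels in DMSO-treated cells, as the mean of separate experiments (n ≥ 3). Significance was assessed by one-tailed Student's t-test at each concentration.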

For data set [9], the target named is T2, E3 ubiquitin-protein ligase XIAP/Tyrosine-protein kinase JAK2 (Homo sapiens). The experiment in a line: Protac activity at IAP/JAK2 in human THP1 cells assessed as increase in JAK2 degradation at 5 uM after 24 hrs by Western blot analysis relative to control. Format: cell-based. To be noted: THP-1. Summed up: as §5
Data set [10] is described as follows: Lipophilicity, log D of the compound at pH 7.4 by chromatographic method. The class given is physicochemical. The note with it: buffer.
Data set [11] has as its target T1, E3 ubiquitin-protein ligase XIAP/Tyrosine-protein kinase JAK1 (Homo sapiens). The experiment in a line: Protac activity at IAP/JAK1 in human THP1 cells assessed as increase in JAK1 degradation up to 10 uM after 24 hrs by Western blot analysis. Format: cell-based. The note with it: THP-1. In outline:
as §5

Data set [12] has the same target. The experiment in a line: Protac activity at IAP/JAk1 in human PBMC cells assessed as reduction in IL2-induced IFNgamma production measured after 1 hr. The class given is cell-based. Summed up:
as §4

The target of data set [13] is T2, E3 ubiquitin-protein ligase XIAP/Tyrosine-protein kinase JAK2 (Homo sapiens). The experiment in a line: Protac activity at IAP/JAK2 in human THP1 cells assessed as increase in JAK2 degradation up to 10 uM after 24 hrs by Western blot analysis relative to control. Format: cell-based. To be noted: THP-1. In outline: as §5
For data set [14] the target is unchanged. The experiment in a line: Protac activity at IAP/JAK2 in human THP1 cells assessed as increase in JAK2 degradation in presence of proteasome inhibitor MG132 by immunoprecipitation assay. To be noted: THP-1. The class given is cell-based.
Data set [15] deals with T1, E3 ubiquitin-protein ligase XIAP/Tyrosine-protein kinase JAK1 (Homo sapiens). The data set is described as follows: Protac activity at IAP/JAK1 in human THP1 cells assessed as increase in JAK1 degradation in presence of proteasome inhibitor MG132 by immunoprecipitation assay. The class given is cell-based. The note with it: THP-1.
Data set [16] has as its target T2, E3 ubiquitin-protein ligase XIAP/Tyrosine-protein kinase JAK2 (Homo sapiens). The experiment in a line: Protac activity at IAP/JAK2 in human THP1 cells assessed as increase in JAK2 ubiquitination by immunoprecipitation assay. The class given is cell-based. To be noted: THP-1.
The target is the same in data set [17]. The data set is described as follows: Protac activity at IAP/JAK2 in human THP1 cells assessed as increase in JAK2 degradation at 10 uM after 24 hrs by Western blot analysis relative to control. The note with it: THP-1. The class given is cell-based. Summed up:
as §5

Data set [18] addresses T1, E3 ubiquitin-protein ligase XIAP/Tyrosine-protein kinase JAK1 (Homo sapiens). The experiment in a line: Protac activity at IAP/JAK1 in human THP1 cells assessed as increase in JAK1 degradation at 10 uM after 24 hrs by Western blot analysis. The class given is cell-based. To be noted: THP-1. Summed up:
as §5

T1 sequence (P23458 whole entry, looked up): as the sequence (P23458 whole entry) above
T1 sequence (P98170 whole entry, looked up): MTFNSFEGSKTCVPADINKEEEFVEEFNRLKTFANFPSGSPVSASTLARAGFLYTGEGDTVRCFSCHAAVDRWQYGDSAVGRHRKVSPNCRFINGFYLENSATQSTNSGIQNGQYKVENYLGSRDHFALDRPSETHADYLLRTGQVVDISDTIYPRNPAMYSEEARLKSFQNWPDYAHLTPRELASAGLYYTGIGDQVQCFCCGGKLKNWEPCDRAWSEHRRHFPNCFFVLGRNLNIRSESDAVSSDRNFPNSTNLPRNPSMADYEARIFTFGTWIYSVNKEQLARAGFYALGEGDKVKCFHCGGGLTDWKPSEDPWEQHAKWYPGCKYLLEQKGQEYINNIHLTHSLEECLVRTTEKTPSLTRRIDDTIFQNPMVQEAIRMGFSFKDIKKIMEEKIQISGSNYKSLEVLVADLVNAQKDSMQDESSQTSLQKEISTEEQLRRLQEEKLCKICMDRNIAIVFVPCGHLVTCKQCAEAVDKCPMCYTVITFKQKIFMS
T2 sequence (O60674 whole entry, looked up): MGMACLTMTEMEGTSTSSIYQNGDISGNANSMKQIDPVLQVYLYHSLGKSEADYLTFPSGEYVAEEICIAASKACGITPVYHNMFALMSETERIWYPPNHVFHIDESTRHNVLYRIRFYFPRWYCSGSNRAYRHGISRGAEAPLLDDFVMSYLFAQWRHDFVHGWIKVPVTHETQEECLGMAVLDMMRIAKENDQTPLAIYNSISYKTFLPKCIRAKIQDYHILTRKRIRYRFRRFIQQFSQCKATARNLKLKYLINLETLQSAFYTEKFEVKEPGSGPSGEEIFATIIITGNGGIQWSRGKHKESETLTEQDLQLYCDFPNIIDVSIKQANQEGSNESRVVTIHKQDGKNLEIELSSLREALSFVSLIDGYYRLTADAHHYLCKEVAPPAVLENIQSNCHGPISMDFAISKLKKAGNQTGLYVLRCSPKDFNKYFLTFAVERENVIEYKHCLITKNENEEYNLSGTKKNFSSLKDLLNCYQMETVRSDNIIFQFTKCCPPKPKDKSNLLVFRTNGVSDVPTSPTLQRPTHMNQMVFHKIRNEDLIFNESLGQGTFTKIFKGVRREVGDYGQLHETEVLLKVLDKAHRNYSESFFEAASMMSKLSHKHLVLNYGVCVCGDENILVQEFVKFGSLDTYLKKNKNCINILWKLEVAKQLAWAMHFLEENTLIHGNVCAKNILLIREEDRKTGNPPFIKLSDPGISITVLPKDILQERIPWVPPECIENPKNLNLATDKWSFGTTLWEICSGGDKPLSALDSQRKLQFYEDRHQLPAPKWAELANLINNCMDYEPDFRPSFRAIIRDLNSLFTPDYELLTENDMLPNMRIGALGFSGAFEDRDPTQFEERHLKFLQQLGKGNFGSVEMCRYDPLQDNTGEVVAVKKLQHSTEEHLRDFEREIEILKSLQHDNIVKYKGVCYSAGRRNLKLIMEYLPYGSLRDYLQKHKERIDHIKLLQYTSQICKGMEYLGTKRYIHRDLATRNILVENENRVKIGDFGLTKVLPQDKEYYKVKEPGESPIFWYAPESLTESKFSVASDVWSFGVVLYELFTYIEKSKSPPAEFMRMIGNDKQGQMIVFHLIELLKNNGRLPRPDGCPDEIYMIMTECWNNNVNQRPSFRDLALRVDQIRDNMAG
T2 sequence (P98170 whole entry, looked up): as the sequence (P98170 whole entry, looked up) above
JAK3/JAK1, sequence (P23458 whole entry, one chain of several): as the sequence (P23458 whole entry) above
Tyrosine-protein kinase JAK2, sequence (O60674 whole entry): as the sequence (O60674 whole entry, looked up) above

Consider `COc1cc(-c2cnc3cccc(-c4cc(F)c(CN5CCS(=O)(=O)CC5)c(F)c4)c3n2)ccc1OCCCN1CCOCC1`, for which the result in data set [1], in data set [3], in [8] and in data set [9] was inactive. Further, the IC50 in data set [2] was 7.94 nM; in [5], 7.94 nM; at JAK3/JAK1 it was 316 nM; in [7], 0.251 nM. For the same compound, the Selectivity ratio in the data set listed under Homo sapiens [4] and in the data set listed under Homo sapiens [6] was 40 in each case. In addition, in data set [10], the chromatographic logD was 6.
As for `CN[C@@H](C)C(=O)N[C@H](C(=O)N1C[C@@H](NC(=O)CCCCCCCCCn2cc(Nc3ncc(Cl)c(NCc4cc(F)ccc4F)n3)cn2)C[C@H]1C(=O)N[C@@H]1CCCc2ccccc21)C1CCCCC1`, the result in [11] was Active. Also, the outcome in [12] was inactive. The Activity in [13] was less than 35%. In data set [10], this compound returned a chromatographic logD of 5 to 8.
For `CN[C@@H](C)C(=O)N[C@H](C(=O)N1C[C@@H](NC(=O)COCCOCCOCCOCCOc2cc(F)cc(CNc3nc(Nc4cnn(C)c4)ncc3Cl)c2F)C[C@H]1C(=O)N[C@@H]1CCCc2ccccc21)C1CCCCC1` the same measures were “Active”, “inactive”, less than 35% and 5 to 8.
`CN[C@@H](C)C(=O)N[C@H](C(=O)N1C[C@@H](NC(=O)CCCCCCCCCN2CCN(CCCOc3ccc(-c4cnc5cccc(-c6cc(F)c(CN7CCS(=O)(=O)CC7)c(F)c6)c5n4)cc3OC)CC2)C[C@H]1C(=O)N[C@@H]1CCCc2ccccc21)C1CCCCC1`: the outcome in data set [11] and in data set [16] was Active. Also, the outcome in data set [12], in [1], in data set [3], in [14] and in data set [15] was inactive. The figures for the Activity in [13], in data set [8] and in [9] were less than 35%, 48% and 65%, respectively. This compound showed a chromatographic logD in data set [10] of 5 to 8.
Take `OCCn1cc(Nc2ncc(Cl)c(NCc3cc(F)ccc3F)n2)cn1`: the IC50 in data set [2] is less than 0.158 nM; in data set [5] it was 1 nM; at JAK3/JAK1, 7.94 nM; in data set [7] it was 0.316 nM. The Selectivity ratio was 8 in the data set filed under Homo sapiens [4] and more than 50 in the data set filed under Homo sapiens [6]. The same compound returned a chromatographic logD in data set [10] of 3.5.
Consider `CN[C@@H](C)C(=O)N[C@H](C(=O)N1C[C@@H](NC(=O)CCCCCCCCCOc2cc(F)cc(CNc3nc(Nc4cnn(C)c4)ncc3Cl)c2F)C[C@H]1C(=O)N[C@@H]1CCCc2ccccc21)C1CCCCC1`, for which the result in data set [11] was Active. Besides, the outcome in data set [12], in data set [17] and in [18] was inactive. For the same compound, the Activity in [13] is less than 35%. The compound also came in with a chromatographic logD in data set [10] of 5 to 8.
`CN[C@@H](C)C(=O)N[C@H](C(=O)N1C[C@@H](NC(=O)COCCOCCOCCOCCn2cc(Nc3ncc(Cl)c(NCc4cc(F)ccc4F)n3)cn2)C[C@H]1C(=O)N[C@@H]1CCCc2ccccc21)C1CCCCC1`: in data set [11], the outcome was Active. Also, in data set [12], the result was inactive. Further, the Activity in data set [13] is less than 35%. In data set [10], this compound yielded a chromatographic logD of 5 to 8.
Regarding `CN[C@H](C)C(=O)N[C@@H](C(=O)N1C[C@H](NC(=O)CCCCCCCCCN2CCN(CCCOc3ccc(-c4cnc5cccc(-c6cc(F)c(CN7CCS(=O)(=O)CC7)c(F)c6)c5n4)cc3OC)CC2)C[C@@H]1C(=O)N[C@H]1CCCc2ccccc21)C1CCCCC1`, the outcome in data set [8] and in [9] was inactive.
For `CN[C@@H](C)C(=O)N[C@H](C(=O)N1C[C@@H](NC(=O)COCCOCCOCCOCCN2CCN(CCCOc3ccc(-c4cnc5cccc(-c6cc(F)c(CN7CCS(=O)(=O)CC7)c(F)c6)c5n4)cc3OC)CC2)C[C@H]1C(=O)N[C@@H]1CCCc2ccccc21)C1CCCCC1`, the outcome in data set [11] was Active. Moreover, in data set [12], the outcome was inactive. Besides, the Activity in [13] was less than 35%. This compound showed a chromatographic logD in [10] of 5 to 8.
